# Test system: Fibroblast
# Experiment: Multiplex assay against human fibroblast
# Format: toxicity, cell-based
# Summary of the method: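 Hoechst33342, BioTracker Green Microtubule Cytoskeleton Dye, MitoTracker Red and Annexin V Alexa Fluor 680 were added to live cells at seeding, and imaging on a CQ1 microscope at 37°C and 5% CO2 followed compound addition. Gating by CellPathfinder machine learning separated cells into Hoechst high-intensity objects or normal cells, then normal cells into healthy, pyknosed or fragmented nuclei, then pyknosed cells into mitotic or apoptotic. Per cents of healthy-nucleus cells are reported for the tubulin, mitochondrial-mass and membrane-permeability phenotypes.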
# [1] = 12 h, 1 µM, compound concentration 1 uM, replicate 1
# [2] = 12 h, 1 µM, compound concentration 1 uM, replicate 2
# [3] = 12 h, 10 µM, compound concentration 10 uM, replicate 1
# [4] = 12 h, 10 µM, compound concentration 10 uM, replicate 2
# [5] = 24 h, 1 µM, compound concentration 1 uM, replicate 1
# [6] = 24 h, 1 µM, compound concentration 1 uM, replicate 2
# [7] = 24 h, 10 µM, compound concentration 10 uM, replicate 1
# [8] = 24 h, 10 µM, compound concentration 10 uM, replicate 2
# [9] = 48 h, 1 µM, compound concentration 1 uM, replicate 1
# [10] = 48 h, 1 µM, compound concentration 1 uM, replicate 2
# [11] = 48 h, 10 µM, compound concentration 10 uM, replicate 1
# [12] = 48 h, 10 µM, compound concentration 10 uM, replicate 2
smiles,measurement,setting,value
C[C@H](N)COC(=O)[C@@H](CCCCN)NC(=O)Cc1c(-c2ccc3ccccc3c2)[nH]c2c1ccc1ccccc12,Population Apoptotic (%),[1],32%
same,Population Fragmented Nuclei (%),[1],18%
same,Population Healthy Nuclei (%),[1],65%
same,Population Hoechst High Intensity Objects (%),[1],1%
same,Population Membrane Permeable-Phenotype (%),[1],0%
same,Population Mitochondria Different-Phenotype (%),[1],7%
same,Population Mitotic Cells (%),[1],67%
same,Population Normal (%),[1],98%
same,Population Pyknosed Nuclei (%),[1],15%
same,Population Tubulin-Different-Phenotype (%),[1],32%
same,Total Cell Count,[1],179
same,Population Apoptotic (%),[2],50%
same,Population Fragmented Nuclei (%),[2],25%
same,Population Healthy Nuclei (%),[2],51%
same,Population Hoechst High Intensity Objects (%),[2],4%
same,Population Membrane Permeable-Phenotype (%),[2],5%
same,Population Mitochondria Different-Phenotype (%),[2],4%
same,Population Mitotic Cells (%),[2],50%
same,Population Normal (%),[2],95%
same,Population Pyknosed Nuclei (%),[2],23%
same,Population Tubulin-Different-Phenotype (%),[2],36%
same,Total Cell Count,[2],170
same,Population Apoptotic (%),[3],43%
same,Population Fragmented Nuclei (%),[3],13%
same,Population Healthy Nuclei (%),[3],69%
same,Population Hoechst High Intensity Objects (%),[3],2%
same,Population Membrane Permeable-Phenotype (%),[3],1%
same,Population Mitochondria Different-Phenotype (%),[3],8%
same,Population Mitotic Cells (%),[3],56%
same,Population Normal (%),[3],97%
same,Population Pyknosed Nuclei (%),[3],16%
same,Population Tubulin-Different-Phenotype (%),[3],33%
same,Total Cell Count,[3],183
same,Population Apoptotic (%),[4],62%
same,Population Fragmented Nuclei (%),[4],32%
same,Population Healthy Nuclei (%),[4],50%
same,Population Hoechst High Intensity Objects (%),[4],7%
same,Population Membrane Permeable-Phenotype (%),[4],5%
same,Population Mitochondria Different-Phenotype (%),[4],6%
same,Population Mitotic Cells (%),[4],37%
same,Population Normal (%),[4],92%
same,Population Pyknosed Nuclei (%),[4],17%
same,Population Tubulin-Different-Phenotype (%),[4],47%
same,Total Cell Count,[4],167
same,Population Apoptotic (%),[5],53%
same,Population Fragmented Nuclei (%),[5],16%
same,Population Healthy Nuclei (%),[5],66%
same,Population Hoechst High Intensity Objects (%),[5],3%
same,Population Membrane Permeable-Phenotype (%),[5],0%
same,Population Mitochondria Different-Phenotype (%),[5],5%
same,Population Mitotic Cells (%),[5],46%
same,Population Normal (%),[5],96%
same,Population Pyknosed Nuclei (%),[5],17%
same,Population Tubulin-Different-Phenotype (%),[5],30%
same,Total Cell Count,[5],179
same,Population Apoptotic (%),[6],29%
same,Population Fragmented Nuclei (%),[6],25%
same,Population Healthy Nuclei (%),[6],54%
same,Population Hoechst High Intensity Objects (%),[6],7%
same,Population Membrane Permeable-Phenotype (%),[6],3%
same,Population Mitochondria Different-Phenotype (%),[6],7%
same,Population Mitotic Cells (%),[6],70%
same,Population Normal (%),[6],92%
same,Population Pyknosed Nuclei (%),[6],20%
same,Population Tubulin-Different-Phenotype (%),[6],39%
same,Total Cell Count,[6],162
same,Population Apoptotic (%),[7],63%
same,Population Fragmented Nuclei (%),[7],13%
same,Population Healthy Nuclei (%),[7],74%
same,Population Hoechst High Intensity Objects (%),[7],7%
same,Population Membrane Permeable-Phenotype (%),[7],0%
same,Population Mitochondria Different-Phenotype (%),[7],5%
same,Population Mitotic Cells (%),[7],36%
same,Population Normal (%),[7],92%
same,Population Pyknosed Nuclei (%),[7],11%
same,Population Tubulin-Different-Phenotype (%),[7],31%
same,Total Cell Count,[7],171
same,Population Apoptotic (%),[8],50%
same,Population Fragmented Nuclei (%),[8],36%
same,Population Healthy Nuclei (%),[8],50%
same,Population Hoechst High Intensity Objects (%),[8],6%
same,Population Membrane Permeable-Phenotype (%),[8],5%
same,Population Mitotic Cells (%),[8],50%
same,Population Normal (%),[8],93%
same,Population Pyknosed Nuclei (%),[8],13%
same,Population Tubulin-Different-Phenotype (%),[8],54%
same,Total Cell Count,[8],159
same,Population Apoptotic (%),[9],72%
same,Population Fragmented Nuclei (%),[9],21%
same,Population Healthy Nuclei (%),[9],65%
same,Population Hoechst High Intensity Objects (%),[9],5%
same,Population Membrane Permeable-Phenotype (%),[9],0%
same,Population Mitochondria Different-Phenotype (%),[9],7%
same,Population Mitotic Cells (%),[9],27%
same,Population Normal (%),[9],94%
same,Population Pyknosed Nuclei (%),[9],12%
same,Population Tubulin-Different-Phenotype (%),[9],26%
same,Total Cell Count,[9],186
same,Population Apoptotic (%),[10],51%
same,Population Fragmented Nuclei (%),[10],30%
same,Population Healthy Nuclei (%),[10],50%
same,Population Hoechst High Intensity Objects (%),[10],2%
same,Population Membrane Permeable-Phenotype (%),[10],3%
same,Population Mitochondria Different-Phenotype (%),[10],6%
same,Population Mitotic Cells (%),[10],48%
same,Population Normal (%),[10],97%
same,Population Pyknosed Nuclei (%),[10],18%
same,Population Tubulin-Different-Phenotype (%),[10],39%
same,Total Cell Count,[10],169
same,Population Apoptotic (%),[11],46%
same,Population Fragmented Nuclei (%),[11],16%
same,Population Healthy Nuclei (%),[11],68%
same,Population Hoechst High Intensity Objects (%),[11],9%
same,Population Membrane Permeable-Phenotype (%),[11],0%
same,Population Mitochondria Different-Phenotype (%),[11],4%
same,Population Mitotic Cells (%),[11],53%
same,Population Normal (%),[11],90%
same,Population Pyknosed Nuclei (%),[11],15%
same,Population Tubulin-Different-Phenotype (%),[11],35%
same,Total Cell Count,[11],185
same,Population Apoptotic (%),[12],55%
same,Population Fragmented Nuclei (%),[12],36%
same,Population Healthy Nuclei (%),[12],52%
same,Population Hoechst High Intensity Objects (%),[12],5%
same,Population Membrane Permeable-Phenotype (%),[12],7%
same,Population Mitochondria Different-Phenotype (%),[12],8%
same,Population Mitotic Cells (%),[12],44%
same,Population Normal (%),[12],94%
same,Population Pyknosed Nuclei (%),[12],11%
same,Population Tubulin-Different-Phenotype (%),[12],54%
same,Total Cell Count,[12],166

# Reference: ChEMBL document CHEMBL5058577, “EUbOPEN Chemogenomics Library 2 (Multiplex)” (2022)
